rCAG RNA binder = r(CAG) repeat RNA binding | 370,000 tested, 1.3% active | AID 651821 | inhibition, % at 3 µM | TO-PRO-1 dye displacement fluorescence;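 active = inhibition above the plate cutoff, the mean of all test compounds on that plate plus 3 SD, cut at about 35% in these data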;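 note: 0% = DMSO alone and 100% = 100 µM mitoxantrone as full dye displacement; higher means more dye released from RNA so lower well fluorescence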
Beta2AR agonist = activates human beta-2 adrenergic receptor causing internalization; Am2.2-beta2AR cells, FAP receptor internalization, flow cytometry; AID 504454; 340,000 tested, 0.43% active; response, % (no concentration beside the values);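 active = response above a set limit, near 3 SD of response in nonfluorescent compounds, cut at about 42% in these data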
Target sequence (P07550 whole entry, looked up): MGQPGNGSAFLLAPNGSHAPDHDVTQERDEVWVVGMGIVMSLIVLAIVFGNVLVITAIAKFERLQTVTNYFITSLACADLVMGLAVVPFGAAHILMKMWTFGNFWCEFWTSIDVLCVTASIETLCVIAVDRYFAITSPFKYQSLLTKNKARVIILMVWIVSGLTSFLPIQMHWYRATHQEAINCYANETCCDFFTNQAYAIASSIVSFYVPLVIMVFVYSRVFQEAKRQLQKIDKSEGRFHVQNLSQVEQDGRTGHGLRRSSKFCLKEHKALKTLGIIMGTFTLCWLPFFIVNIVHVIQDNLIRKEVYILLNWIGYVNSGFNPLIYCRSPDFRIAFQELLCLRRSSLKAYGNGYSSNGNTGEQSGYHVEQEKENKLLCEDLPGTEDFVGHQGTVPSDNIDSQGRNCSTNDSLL
T cell HTS = T cell immune modulators affecting CD8 T cell-vesicle binding; 2C CD8+ T cell-vesicle binding, flow cytometry; active compounds read low; response (vesicle binding), % at 7 µM; 330,000 tested, 0.068% active;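 active = response, share of CD8 T cells binding vesicles, and their 90th percentile fluorescence all below set limits, cut at about 80% in these data, passing the limit was not always enough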;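 note: values below 100% mean blocked vesicle binding to the CD8+ T cells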
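Assay system – 2C mouse CD8+ T cells · Also added – QL9-loaded Drosophila micro-vesicles · Timing – Cell–vesicle co-incubation 1.5 h at 37 °C, staining 20 min on ice · Signal – flow cytometry of vesicle-bound cells · Measure – percent CD8+ FL2 mean versus row control · Controls – Peptide-free naked vesicles (low) and QL9 vesicles with 0.7% DMSO vehicle (high)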
V-ATPase pHluor = yeast V-ATPase proton transport regulation by pHLuorin. S. cerevisiae, pHLuorin cytosolic pH fluorescence. response, % at 10 µM. 350,000 tested, 0.37% active. AID 504577; in the data active = response mostly above about 7.3%, no sharp cut-off; inactive = mostly below about 5.4%; note: actives read high
Granule exo inh = blocks lytic granule exocytosis; 360,000 tested, 0.66% active; AID 651702; TALL-104 LAMP-1 surface exposure, flow cytometry; cells stimulated with thapsigargin and PMA; inhibition, % at 10 µM;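 active = inhibition above about 55%, limit read from the data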
MPTP block = inhibitors of mitochondrial permeability transition pore; 360,000 tested, 1.4% active; inhibition, % at 10 µM; AID 602449; isolated mouse mitochondria, Ca2+ swelling absorbance, 30 min;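 active = inhibition of 50% or more, scaled per plate between neutral and stimulator controls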;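 note: 0% = DMSO wells given calcium and 100% = 1 mM EGTA wells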
* marks the source's active call; other numbers are inactive results; i = inactive; . = no result given. Shown are actives, neighbours in structure and some others; about 3.8% of the full set was active somewhere.

SMILES	rCAG RNA binder	Beta2AR agonist	T cell HTS	V-ATPase pHluor	Granule exo inh	MPTP block
CC(C)c1oc(=O)cc2c1[C@@H](O)[C@H]1OC(=O)[C@@]3(C)CC[C@@H](O)[C@@]2(C)C13 (stereo partly specified)	-1	84*	687	-1	-2	-3
CC(C)c1oc(=O)cc2c1[C@@H](O)[C@H]1OC(=O)[C@@]3(C)C[C@@H](O)[C@@H](O)[C@@]2(C)C13 (stereo partly specified)	3	75*	238	-1	-4	-1
Cc1ccc(N2C(=O)NC(=O)/C(=C\C=C\c3ccco3)C2=O)cc1	28	69*	104	-1	90*	1
O=C(NCCN1CCC2(CC1)C(=O)NCN2c1ccccc1)c1ccc(F)cc1	-3	.	.	.	.	.
Cc1cccc(N2C(=O)NC(=O)/C(=C\c3cccn3-c3ccc(Cl)cc3)C2=O)c1	15	14	187	2	73*	2
COc1ccc([C@@H]2C[C@H]3[C@@H](CN2)CON3C)cc1	2	.	.	.	.	.
O=C1NC(=O)N(c2ccccc2)C(=O)/C1=C/C=C/c1ccco1	12	59*	249	0	19	1
O=C(NCCN1CCC2(CC1)C(=O)NCN2c1ccccc1)c1ccccc1F	2	.	.	.	.	.
CN1CCN(c2ccc(/C=C3\C(=O)NC(=S)N(c4cccc(Br)c4)C3=O)o2)CC1	27	-77	152	-1	-1	3
O=C(NCCN1CCC2(CC1)C(=O)NCN2c1ccccc1)c1ccc2ccccc2c1	2	.	.	.	.	.
COC[C@H]1OC(=O)c2coc3c2[C@@]1(C)C1=C(C3=O)[C@@H]2CCC(=O)[C@@]2(C)C[C@H]1OC(C)=O	2	9	.	1	-2	0
C=C1C(=O)C(C)=C2C(=O)N3Cc4[nH]c5ccccc5c4CC3(C(=O)OC)C12 (stereo unspecified)	15	.	.	.	.	.
COc1ccc(-c2cc(-c3ccccc3)[n+](C)c(-c3ccccc3)c2)cc1	4	-8	191	2	4	0
Cc1ccc(/C=C2/C(=O)NC(=O)N(Cc3ccc(F)cc3)C2=O)o1	5	.	662	.	.	.
Cc1ccc(/C=C2\C(=O)NC(=O)N(Cc3ccccc3Cl)C2=O)o1	34	59*	188	12	20	11
CC1=CC(C)CC(C)OC(=O)CC(c2ccc(O)cc2)NC(=O)C(Cc2c(Br)[nH]c3ccccc23)N(C)C(=O)C(C)NC(=O)C(C)C1 (stereo unspecified)	8	50*	.	-1	24	1
COc1cccc(NC2=NCCS2)c1	0	.	.	.	.	.
Cc1cc(/C=C2\C(=O)NC(=O)N(c3ccc(Cl)cc3)C2=O)c(C)n1-c1sc2c(c1C#N)CCCC2	25	22	171	0	-5	4
Cc1cc([N+](=O)[O-])c(Cl)cc1NC(=O)C(C)C	0	-2	392	12	2	0
O=C1/C(=C\c2ccc(Cl)c(Cl)c2)N2CCC1CC2	-4	-4	i	2	94*	0
CSc1ccc(NC(=O)C2(C)CCN2C(=O)C2(c3ccccc3)CC2)cc1 (stereo unspecified)	0	.	.	.	-4	1
COc1cc2cc(C(=O)N3CC(COS(C)(=O)=O)c4ccc(O)cc43)[nH]c2c(OC)c1OC (stereo unspecified)	.	22	.	2	12	1
CCOC(=O)CC(NC(=O)C(Cc1ccc(N(CCCl)CCCl)cc1)NC(C)=O)C(=O)OCC (stereo unspecified)	-1	16	33*	-3	-2	-1
CCOC(=O)c1c(-n2c(C)cc(/C=C3\C(=O)NC(=O)N(C)C3=O)c2C)sc2c1CCCC2	0	3	336	-2	57*	15
Cc1cccc(N2C(=O)NC(=O)/C(=C\C=C\c3ccco3)C2=O)c1	27	69*	65	0	28	1
SMILES	rCAG RNA binder	Beta2AR agonist	T cell HTS	V-ATPase pHluor	Granule exo inh	MPTP block
O=C(N/N=C/c1c(O)n(Cc2ccc(F)cc2)c(=O)[nH]c1=O)c1ccccc1	19	4	345	-4	8	0
CCn1nc(-c2ccccc2)nc2c(=O)n(C)c(=O)nc1-2	.	69*	433	15	52	3
C=C1[C@@H](C)C2[C@H](Cc3ccccc3)NC(=O)[C@]23[C@H](OC(C)=O)/C=C/[C@@](C)(O)C(=O)[C@@H](C)C/C=C/[C@H]3[C@@H]1O (stereo partly specified)	-1	.	.	.	.	.
O=C1NC(=O)N(c2ccc3c(c2)OCO3)C(=O)/C1=C/c1cccs1	3	45*	229	1	22	3
C=C1C(=O)O[C@@H]2C[C@@H](C)[C@@H]3C4OC4C(=O)[C@@]3(C)[C@@H](O)[C@H]12 (stereo partly specified)	-2	43*	351	3	-3	0
Brc1ccc2c(c1)-n1nncc1CNC2	2	.	.	.	.	.
Cc1ccc(N2C(=O)NC(=O)/C(=C\c3ccoc3)C2=O)cc1	14	4	256	5.9*	2	1
COc1ccc(-[n+]2c(-c3ccccc3)cc(-c3ccc(C)cc3)cc2-c2ccccc2)cc1	11	1	214	-2	74*	11
Cc1cccc(C(C)c2cnc[nH]2)c1C (stereo unspecified)	2	.	.	.	.	.
COc1ccc(-n2nnnc2C(c2cccs2)N2CCC3(CC2)C(=O)NCN3c2ccccc2)cc1 (stereo unspecified)	6	.	.	.	-7	1
Cc1cccc(N2C(=O)/C(=C/c3ccc(CN(CCC#N)S(C)(=O)=O)o3)C(=O)NC2=S)c1	66*	0	179	-7	-2	-2
O=C(O)CCl	2	.	.	.	.	.
O=C1NC(=O)N(Cc2ccccc2)C(=O)/C1=C/c1cnc(-c2ccccc2)nc1	13	3	233	0	1	-1
Cc1cc(OCC(=O)N[C@@H](Cc2ccccc2)C(=O)O)c2c3c(c(=O)oc2c1)CCC3	27	-9	197	0	2	2
COC(=O)C1=C(C(=O)OC)SC2(S1)C(C(=O)OC)=C(C(=O)OC)Sc1c2ssc1=O	11	58*	.	7	100*	-3
CCCCn1c(=O)c(C(=O)NCc2ccncc2)c(O)c2ccccc21	0	2	78*	3	-6	2
Cc1ccc(N2C(=O)/C(=C/c3ccc(CN(CCC#N)S(C)(=O)=O)o3)C(=O)NC2=S)cc1C	.	.	362	.	.	.
CSCCC(c1nnnn1Cc1ccccc1)N1CCC2(CC1)C(=O)NCN2c1ccccc1 (stereo unspecified)	1	.	.	.	3	-2
CC(C)CCNC(=O)c1c(N)n(Cc2ccc3c(c2)OCO3)c2nc3ccccc3nc12	23	2	228	-4	56*	5
CNc1cc(Cl)c2nonc2c1[N+](=O)[O-]	2	106*	.	10	16	-1
Cc1nc2c(=O)n(C)c(=O)nc-2n(C)n1	0	64*	203	-2	10	-6
CC(NC(=O)OCc1ccccc1)[P+](=O)O (stereo unspecified)	2	.	.	.	.	.
CCOC(=O)C1(CCOc2ccccc2)CCN(Cc2cccc(O)c2)CC1	-10	-4	165	1	90*	3
N#CC1c2ccccc2-n2nncc2CN1S(=O)(=O)c1ccccc1 (stereo unspecified)	2	8	.	-1	1	0

Screening data from PubChem BioAssay.
